Sampled rows, rich in hits. Any-hit rate of the full collection: about 1.8%.
DDE Tn6 FP inh: disrupts Tn6 cyclic peptide binding to fibrin D-Dimer-E complex; P02675; Fibrin DD(E) TRITC-Tn6 fluorescence polarization displacement; inhibition, % at 8.3 µM; 370,000 tested, 0.21% active; AID 720509;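 active = inhibition above a per-campaign cutoff: mean of compounds within control limits plus 3 SD, cut at about 15% in these data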
mABHD4 FP: inhibits mouse alpha/beta hydrolase domain 4 | 370,000 tested, 0.54% active | inhibition, % at 8.92 µM | AID 720543 | Q8VD66 | purified mABHD4, FP-Rh probe fluorescence polarization;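 active = inhibition exceeding the mean over every tested compound plus 3 SD, cut at about 30% in these data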
Target sequence (Q8VD66 whole entry, looked up, the tested form may be a part): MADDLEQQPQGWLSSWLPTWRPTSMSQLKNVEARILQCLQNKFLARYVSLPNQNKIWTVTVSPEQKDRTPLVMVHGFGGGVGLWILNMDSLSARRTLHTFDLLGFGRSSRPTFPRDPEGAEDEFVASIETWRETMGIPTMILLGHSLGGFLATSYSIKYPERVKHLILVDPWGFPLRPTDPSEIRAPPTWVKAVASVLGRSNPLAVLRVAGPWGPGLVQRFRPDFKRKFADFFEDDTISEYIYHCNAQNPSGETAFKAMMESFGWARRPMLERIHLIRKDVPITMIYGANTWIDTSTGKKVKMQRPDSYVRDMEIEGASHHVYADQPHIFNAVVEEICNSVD
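Test system: mABHD4 protein; Read-out basis: % inhibition; Incubation: 45 min + 60 min at 25 °C; Repeats: single replicate; Technique: fluorescence polarization with parallel and perpendicular emission, 525/598 nm; Compound: 8.92 µM, single dose; Benchmarks: full inhibition S159A mutant plus DMSO, zero as sample-well median.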
SIAE inh: human SIAE inhibition, primary screen. Q9HAT2. SIAE FP-Rh probe binding, fluorescence polarization. inhibition, % at 9.66 µM. 370,000 tested, 0.69% active. AID 1053197;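 active = inhibition above a cutoff: mean of compounds within the control limits plus 3 SD of those, cut at about 17% in these data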
TCR-CD3 inh: inhibitors of human TCR-CD3 interaction | TAMRA-labeled TCR probe fluorescence, biochemical | inhibition, % at 9.4 µM | 360,000 tested, 0.37% active | AID 651800; in the data active = inhibition above about 19%;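 note: recombinant mutant TCR 2C K166C tagged with TAMRA read by polarization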
Tn7 DDE FP: DD(E)-Tn7 binding inhibition, primary FP screen; inhibition, % at 8.3 µM; FP displacement of FITC-Tn7 peptide from fibrin DD(E); 0% = median of compound wells per plate; 370,000 tested, 0.13% active;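 active = inhibition above the mean of compounds falling within the control limits plus 3 SD of them, cut at about 14% in these data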
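Assay system: human fibrin DD(E) protein / Input: 2 µM fibrin DD(E) / Benchmarks: high control of 10 µM Aha-Tn7 peptide / Measured by: fluorescence polarization of the labelled Tn7 tracer / Medium: Tris buffer with calcium and detergent, pH 7.8 / Timing: 10 min compound pre-incubation, 3 h probe incubation at room temperature / Repeats: one replicate per compound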
HTRA1 inh: inhibitors of human serine peptidase HTRA1; 340,000 tested, 0.5% active; AID 504803; inhibition, % at 5.96 µM; recombinant HTRA1, FP-rhodamine activity-based probe, fluorescence polarization; in the data active = inhibition above about 36%
DDE Tn6 FP ctr: counter-screen for inhibitors of Tn6 peptide binding to fibrin DD(E); AID 720621; inhibition, % at 8.3 µM; 680 tested, 2% active; TRITC-Tn6 fluorescence polarization displacement; 0% = median of compound wells, not DMSO; shares compounds with DDE Tn6 FP inh;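 active = inhibition above the mean of test compounds lying between the control limits plus 3 SD of those, cut at about 14% in these data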
DDE Tn6 confirm: confirmation of inhibitors of Tn6 binding to human fibrin DD(E); shares compounds with DDE Tn6 FP inh; inhibition, % at 8.3 µM; FP displacement of TRITC-Tn6 peptide from DD(E); 0% = per-plate median of test wells; 680 tested, 10% active; AID 720631;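 active = inhibition above the mean of compounds lying within the control limits plus 3 SD, cut at about 16% in these data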
Each line names hits and unclear results; the compound was inactive in the other large screens (follow-up assays come after a bar, where shown); ! = not confirmed by another sample.

CCCOc1ccc(N2C(=O)CC(N(O)c3ccccc3)C2=O)cc1 (configuration not stated)	none
CCC(C)c1ccccc1NC(=O)CN1CCN(C/C=C/c2ccccc2)CC1 (configuration not stated)	DDE Tn6 FP inh 15.8 | DDE Tn6 FP ctr inactive | DDE Tn6 confirm inactive
C[n+]1c(-c2ccccc2)cc2c(=Cc3ccccc3)c3ccccc3n21	DDE Tn6 FP inh 16.5 | DDE Tn6 FP ctr inactive | DDE Tn6 confirm inactive
COc1cc(OC)cc(C(=O)N(CN2CCCC2=O)c2ccccc2OC)c1	DDE Tn6 FP inh 15.8 | DDE Tn6 FP ctr inactive | DDE Tn6 confirm inactive
Fc1ccc2nc(C3CCCCN3Cc3nc(CC4CC4)no3)[nH]c2c1 (configuration not stated)	DDE Tn6 FP inh 16 | DDE Tn6 FP ctr inactive | DDE Tn6 confirm inactive
CC(=O)c1sc(N/N=C\c2ccc(N(C)C)cc2)nc1C	none
Cc1ccc(N2CCN(c3ccc(NC(=O)CCC(=O)O)cc3)CC2)cc1	none
Cc1ccc(C2CCC3(CCC(=O)N3CCO)CC2)cc1 (configuration not stated)	DDE Tn6 FP inh 19.9! (no result: TCR-CD3 inh, HTRA1 inh) | DDE Tn6 FP ctr inactive | DDE Tn6 confirm inactive
COc1ccc2c(c1)CO[C@H]([C@H](O)CO)[C@H]2/C=C/c1ccccc1	none (no result: TCR-CD3 inh, HTRA1 inh)
O=C(COC(=O)c1ccc(Sc2ncn[nH]2)c([N+](=O)[O-])c1)Nc1cccc(Cl)c1F	DDE Tn6 FP inh 15.6 (no result: TCR-CD3 inh, HTRA1 inh) | DDE Tn6 FP ctr inactive | DDE Tn6 confirm inactive
O=C(N=C1N(Cc2ccccc2)C[C@]2(C=C3CCCCC3n3c(=O)n(-c4ccccc4)c(=O)n32)N1C(=O)OCc1ccccc1)c1ccccc1 (some centres not stated)	none (no result: TCR-CD3 inh, HTRA1 inh)
CC[C@H](C)/C=C(C)/C=C/C(=O)Cc1cc(O)c(C)c(O)c1C=O	DDE Tn6 FP inh 16 | DDE Tn6 FP ctr inactive | DDE Tn6 confirm inactive
CCOC(=O)N1CCN(C(=O)C[C@H]2C(=O)N(CCCOC)C3=CCCC[C@@]32C(=O)OCC)CC1	DDE Tn6 FP inh 15.3 (no result: TCR-CD3 inh, HTRA1 inh) | DDE Tn6 FP ctr inactive | DDE Tn6 confirm inactive
Cc1ccc(-c2cnc3n2CCCCC3)cc1	none
O=C(CN1CCCc2ccccc21)NCc1ccc(Cl)cc1	none (no result: TCR-CD3 inh, HTRA1 inh)
O=C(N/N=C/c1cc2c(cc1[N+](=O)[O-])OCO2)c1ccc2c(c1)OCO2	none
CCC[C@H]1[C@@H](NC(=O)C#Cc2ccccc2)CC[C@@]23CCCN2C(=O)CCC[C@@H]13	none (no result: TCR-CD3 inh, HTRA1 inh)
O=c1[nH]nc(SCc2ccccc2Cl)n1-c1ccc2c(c1)OCCO2	DDE Tn6 FP inh 16 (no result: HTRA1 inh) | DDE Tn6 FP ctr inactive | DDE Tn6 confirm inactive
N=c1c(C(=O)NC2CCCC2)cc2c(=O)n3ccccc3nc2n1CCN1CCOCC1	DDE Tn6 FP inh 15.6 | DDE Tn6 FP ctr inactive | DDE Tn6 confirm inactive
Oc1ccccc1C1CC(c2cccs2)=NC(c2cccc(Br)c2)N1 (configuration not stated)	DDE Tn6 FP inh 105 | DDE Tn6 FP ctr inactive | DDE Tn6 confirm inactive
CCOC(=O)[C@@]12CN(C(=O)OC(C)(C)C)CC=C1N(Cc1ccc(OC)cc1)C(=O)[C@H]2CC(=O)NCCCOC	none (no result: TCR-CD3 inh, HTRA1 inh)
CCN(CC)c1ccc(/C=N/n2nnnc2N)c(O)c1	DDE Tn6 FP inh 18.2 | DDE Tn6 FP ctr inactive | DDE Tn6 confirm inactive
C=CCn1c(-c2ccc(F)cc2)n[nH]c1=S	DDE Tn6 FP inh 16 | DDE Tn6 FP ctr inactive | DDE Tn6 confirm inactive
N=c1c2c(ccn1CCCCc1ccccc1)Oc1ccc3ccccc3c1C2c1ccccc1 (configuration not stated)	none (no result: TCR-CD3 inh, HTRA1 inh)
O=C(CSc1ccc(Br)c2cccc(Cl)c12)Nc1ccc(S(=O)(=O)Nc2nccs2)cc1	DDE Tn6 FP inh 27 | DDE Tn6 FP ctr inactive | DDE Tn6 confirm inactive
COc1nccnc1NS(=O)(=O)c1ccc(NC(=S)NC(=O)/C=C/c2ccc(F)cc2)cc1	none
COc1ccc(C(=O)N(C)Cc2ccc(C)o2)cc1OC1CCN(C(C)=O)CC1	DDE Tn6 FP inh 16 | DDE Tn6 FP ctr inactive | DDE Tn6 confirm inactive
COC(=O)[C@]12C[C@H](CC(=O)NCCC(C)C)C(=O)N(Cc3ccc4c(c3)OCO4)C1=C[C@H](COCc1ccccc1)O[C@@H]2C	none (no result: HTRA1 inh)
COC(CNC(=O)[C@H](Cc1ccccc1)NCC(=O)NC1CCCCC1)OC	none (no result: TCR-CD3 inh, HTRA1 inh)
CCc1ccc(OCC(=O)Nc2ccc3oc(=O)ccc3c2)cc1	DDE Tn6 FP inh 17 | DDE Tn6 FP ctr inactive | DDE Tn6 confirm inactive
Cc1c(CN2CCC(C(=O)Nc3ccc(Oc4ccccc4)nc3)CC2)cnn1C	DDE Tn6 FP inh 15 | DDE Tn6 FP ctr inactive | DDE Tn6 confirm inactive
Cc1nc2ccc(N)cc2s1	DDE Tn6 FP inh 15 | DDE Tn6 FP ctr inactive | DDE Tn6 confirm inactive
CCOc1ccc(/C=N/n2c(-c3n[nH]c4c3CCC4)n[nH]c2=S)cc1	none (no result: TCR-CD3 inh, HTRA1 inh)
Cc1ccc2c(c1)C1C=CCC1C(C(=O)NCCCN1CCOCC1)N2 (configuration not stated)	none
O=C(N/N=C/c1ccc([N+](=O)[O-])s1)c1ccccc1	none
O=C1C=CC(=O)N1c1ccc2ccccc2c1	none
CCOC(=O)c1ccc(-c2ccc(/C=C(\C#N)C(=O)NCC3CCCO3)o2)cc1 (configuration not stated)	DDE Tn6 FP inh 18 | DDE Tn6 FP ctr inactive | DDE Tn6 confirm inactive
CCN1CCN(c2ccc(S(=O)(=O)N3CCCCC3)cc2NC(=O)/C=C/c2cccc(OC)c2OC)CC1	DDE Tn6 FP inh 16.1 | DDE Tn6 FP ctr inactive | DDE Tn6 confirm inactive
CC1CCCN(CCCNC(=O)c2ccc3c(c2)N(Cc2cccc(Cl)c2)C(=O)c2ccccc2S3=O)C1 (configuration not stated)	DDE Tn6 FP inh 16 | DDE Tn6 FP ctr inactive | DDE Tn6 confirm inactive
CC(C)(C)c1ccc(NC(=O)CCNC(=O)c2ccco2)cc1	DDE Tn6 FP inh 15.5 | DDE Tn6 FP ctr inactive | DDE Tn6 confirm inactive
COc1ccccc1N=Nc1nc(-c2ccccc2)c(-c2ccccc2)[nH]1	DDE Tn6 FP inh 21 | DDE Tn6 FP ctr inactive | DDE Tn6 confirm inactive
O=C(Nc1ccccc1)OCCN1C(=O)CCC12CCC(c1ccccc1)CC2 (configuration not stated)	none (no result: TCR-CD3 inh, HTRA1 inh)
CSC1=NC(C)(C)C=C(/C=C/c2ccc(Cl)cc2Cl)N1	none
CC(C)C(C#CC1CC1)NCc1ccc2c(c1)OCO2 (configuration not stated)	none (no result: TCR-CD3 inh, HTRA1 inh)
O=C(CC[C@H]1O[C@@H](n2cnc3c(NC(=O)c4ccccc4)ncnc32)[C@H](O)[C@@H]1O)NCC(F)(F)F	none (no result: HTRA1 inh)
